ChEMBL document CHEMBL4814013, “Scaffold repurposing of fendiline: Identification of potent KRAS plasma membrane localization inhibitors” (Eur J Med Chem, 2021)
Activity calls are given as the source filed them. The rule behind the calls is not given here.

Legend:
MDCK [1] = assay: Inhibition of ASM in dog MDCK cells co-expressing recombinant full length mGFP-tagged KRAS G12V mutant and mCherry-CAAX assessed as reduction in plasma membrane localization of KRAS mutant incubated for 48 hrs by confocal microscopic analysis relative to control; assay type: cell membranes; details: Canis lupus familiaris
Summary of the method: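 MDCK cells stably co-expressing mGFP-KRAS G12V or mGFP-LactC2 with mCherry-CAAX (HRAS 179–189 C181S/C184S) grown on coverslips in DMEM/10% FBS. Treated 48 h with 0.1% DMSO or graded drug, fixed in 4% paraformaldehyde, then quantitative confocal imaging. Mislocalization scored as the Manders fraction of mCherry-CAAX co-localizing with the GFP probe. IC50 and Emax from three independent experiments.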

NCI-H522 = assay: Antiproliferative activity against human NCI-H522 cells expressing wild type KRAS assessed as reduction in cell growth incubated for 72 hrs by CyQuant proliferation assay; assay type: functional, cell-based; details: NCI-H522, 72 h
Summary of the method: (§1)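 Cells seeded in 96-well plates; after 24 h fresh growth medium with 0.1% DMSO vehicle or drug added (highest dose 30 µM for cancer lines), grown 72 h at 37 °C, 5% CO2. Live cell number measured by CyQUANT fluorescence. IC50 from three independent experiments. MEFs were isogenic lines carrying oncogenic BRAF or KRAS.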

NCI-H23 = assay: Antiproliferative activity against human NCI-H23 cells expressing mutant KRAS assessed as reduction in cell growth incubated for 72 hrs by CyQuant proliferation assay; assay type: functional, cell-based; details: NCI-H23, 72 h; summary of the method: as §1
MIA PaCa-2 [2] = assay: Antiproliferative activity against human MIA PaCa-2 cells expressing KRAS mutant assessed as reduction in cell growth incubated for 72 hrs by CyQuant proliferation assay; assay type: functional, cell-based; details: MIA PaCa-2, 72 h; summary of the method: as §1
[3] = Antiproliferative activity against human MPANC96 cells expressing KRAS mutant assessed as reduction in cell growth incubated for 72 hrs by CyQuant proliferation assay; assay type: functional, cell-based; details: MPANC96, 72 h; summary of the method: as §1
HEC-1B cell line = assay: Antiproliferative activity against human HEC-1B cells expressing mutant KRAS assessed as reduction in cell growth incubated for 72 hrs by CyQuant proliferation assay; assay type: functional, cell-based; summary of the method: as §1
BXPC-3 = assay: Antiproliferative activity against human BXPC-3 cells expressing wild type KRAS assessed as reduction in cell growth incubated for 72 hrs by CyQuant proliferation assay; assay type: functional, cell-based; details: BXPC-3, 72 h; summary of the method: as §1
MDCK [4] = assay: Cytotoxicity against dog MDCK cells at 30 uM; assay type: functional, cell-based; details: Canis lupus familiaris
Caco-2 = assay: Antiproliferative activity against human Caco-2 cells expressing wild type KRAS assessed as reduction in cell growth incubated for 72 hrs by CyQuant proliferation assay; assay type: functional, cell-based; details: Caco-2, 72 h; summary of the method: as §1
[5] = Antiproliferative activity against human MOH cells expressing KRAS mutant assessed as reduction in cell growth incubated for 72 hrs by CyQuant proliferation assay; assay type: functional, cell-based; summary of the method: as §1
Ishikawa = assay: Antiproliferative activity against human Ishikawa cells expressing wild type KRAS assessed as reduction in cell growth incubated for 72 hrs by CyQuant proliferation assay; assay type: functional, cell-based; summary of the method: as §1
SK-CO-1 = assay: Antiproliferative activity against human SK-CO-1 cells expressing mutant KRAS assessed as reduction in cell growth incubated for 72 hrs by CyQuant proliferation assay; assay type: functional, cell-based; details: SK-CO-1, 72 h; summary of the method: as §1
NCI-H1975 = assay: Antiproliferative activity against human NCI-H1975 cells expressing wild type KRAS assessed as reduction in cell growth incubated for 72 hrs by CyQuant proliferation assay; assay type: functional, cell-based; details: NCI-H1975, 72 h; summary of the method: as §1
HEC-1-A = assay: Antiproliferative activity against human HEC-1-A cells expressing mutant KRAS assessed as reduction in cell growth incubated for 72 hrs by CyQuant proliferation assay; assay type: functional, cell-based; summary of the method: as §1
NCI-H1299 = assay: Antiproliferative activity against human NCI-H1299 cells expressing wild type KRAS assessed as reduction in cell growth incubated for 72 hrs by CyQuant proliferation assay; assay type: functional, cell-based; details: NCI-H1299, 72 h; summary of the method: as §1
Caenorhabditis elegans = assay: In vivo inhibition of KRAS signaling in Caenorhabditis elegans lin-1 L1 harboring let60 […] mutant assessed as reduction in multi-vulva phenotype measured after 4 to 5 days culturing in buffer containing Escherichia coli OP50 by DIC/Nomarski microscopic analysis; assay type: functional, organism-based; details: dose 0.1-30 µM, time 4-5 day
Summary of the method: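 let-60 (n1046) or lin-1 L1 larvae cultured in M9 buffer with E. coli OP50 plus DMSO vehicle or compound at 0.1, 0.3, 1, 3, 10 or 30 µM. After 4–5 days, adults were scored for multi-vulva by DIC/Nomarski microscopy.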

Mus musculus [6] = assay: In vivo inhibition of KRAS signaling in nu/nu mouse xenografted with human MIA PaCa-2 cells harboring KRAS mutation assessed as decrease in ERK phosphorylation in tumor at 1 to 5 mg/kg, ip administered once daily for 5 days with 2 days break by immunohistochemistry; assay type: functional, organism-based; details: dose 1-5 mg/kg, time 5.0 day
Summary of the method: (§2)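 Paraffin tumor sections of 4–5 µm were deparaffinized and given heat antigen retrieval in 10 mM sodium citrate. Endogenous peroxidase was quenched and sections blocked in 2.5% normal goat serum. Primary antibody (pERK or cleaved caspase 3) applied overnight at 4 °C, biotinylated secondary 1:250 for 45 min at rt, then ABC reagent 30 min and DAB development. Rabbit IgG served as control.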

Mus musculus [7] = assay: In vivo inhibition of Ca2+ channel in nu/nu mouse xenografted with human MIA PaCa-2 cells harboring KRAS mutation assessed as blood vessel dialation in tumor at 1 to 5 mg/kg, ip administered once daily for 5 days with 2 days break by immunostaining; assay type: functional, organism-based; details: dose 1-5 mg/kg, time 5.0 day
MDCK [8] = assay: Inhibition of ASM in dog MDCK cells co-expressing recombinant full length mGFP-tagged KRAS G12V mutant and mCherry-CAAX assessed as reduction in plasma membrane localization of KRAS mutant at 10 uM incubated for 48 hrs followed by incubation with recombinant ASM in continued presence of compound for 60 mins by confocal microscopic analysis; assay type: cell membranes; details: Canis lupus familiaris, time 49.0 hrs
Summary of the method: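 MDCK cells stably co-expressing mGFP-KRAS G12V and mCherry-CAAX seeded on glass coverslips and grown 48 h with or without compound. Medium then replaced with fresh medium containing 2 units/mL recombinant ASM, drug continued, for 60 min. Cells mounted in mowiol and imaged by confocal microscopy. Mislocalization scored by Manders coefficient.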

MEF [9] = assay: Antiproliferative activity against mouse MEF cells expressing KRAS G12D mutant assessed as reduction in cell growth incubated for 72 hrs by CyQuant proliferation assay; assay type: functional, cell-based; summary of the method: as §1
MIA PaCa-2 [10] = assay: Antitumor activity human MIA PaCa-2 cells harboring KRAS mutation xenografted in nu/nu mouse assessed as induction of apoptosis by measuring increase in cleaved caspase 3 level in tumor at 1 to 5 mg/kg, ip administered once daily for 5 days with 2 days break by immunohistochemistry; assay type: functional, organism-based; details: dose 1-5 mg/kg, time 5.0 day; summary of the method: as §2
MDCK [11] = assay: Reduction in expression of human GFP-tagged ASM transfected in dog MDCK cells at 5 uM incubated for 48 hrs by western blot analysis; assay type: functional, cell-based; details: Canis lupus familiaris
Summary of the method: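 SMPD1-GFP-expressing MDCK cells treated 48 h with 5 µM compound, washed in cold PBS and lysed in Tris pH 7.5 buffer with NaF, EGTA, DTT, vanadate, 1% NP40 and protease inhibitors. 20 µg of protein resolved by SDS-PAGE and immunoblotted. Signals detected by enhanced chemiluminescence and quantified by densitometry.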

Mus musculus [12] = assay: In vivo inhibition of ASM in nu/nu mouse xenografted with human MIA PaCa-2 cells harboring KRAS mutation assessed as increase in SM accumulation in tumor at 12.5 mg/kg, ip administered once daily for 5 days with 2 days break by GFP-lysenin staining based confocal laser microscopy; assay type: functional, organism-based; details: time 5.0 day
Summary of the method: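 Sections of MiaPaCa-2 xenograft tumors from i.p.-treated nu/nu mice (12.5 mg/kg) stained with GFP-tagged lysenin to detect sphingomyelin.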

[13] = biological target: T1, Sphingomyelin phosphodiesterase (Homo sapiens) (UniProt P17405); assay: Inhibition of human GFP-tagged ASM expressed in dog MDCK cells using sphingomyelin as substrate at 5 uM incubated for 48 hrs by Amplex Red dye based fluorescence analysis; assay type: cell-based
T1 sequence (whole entry): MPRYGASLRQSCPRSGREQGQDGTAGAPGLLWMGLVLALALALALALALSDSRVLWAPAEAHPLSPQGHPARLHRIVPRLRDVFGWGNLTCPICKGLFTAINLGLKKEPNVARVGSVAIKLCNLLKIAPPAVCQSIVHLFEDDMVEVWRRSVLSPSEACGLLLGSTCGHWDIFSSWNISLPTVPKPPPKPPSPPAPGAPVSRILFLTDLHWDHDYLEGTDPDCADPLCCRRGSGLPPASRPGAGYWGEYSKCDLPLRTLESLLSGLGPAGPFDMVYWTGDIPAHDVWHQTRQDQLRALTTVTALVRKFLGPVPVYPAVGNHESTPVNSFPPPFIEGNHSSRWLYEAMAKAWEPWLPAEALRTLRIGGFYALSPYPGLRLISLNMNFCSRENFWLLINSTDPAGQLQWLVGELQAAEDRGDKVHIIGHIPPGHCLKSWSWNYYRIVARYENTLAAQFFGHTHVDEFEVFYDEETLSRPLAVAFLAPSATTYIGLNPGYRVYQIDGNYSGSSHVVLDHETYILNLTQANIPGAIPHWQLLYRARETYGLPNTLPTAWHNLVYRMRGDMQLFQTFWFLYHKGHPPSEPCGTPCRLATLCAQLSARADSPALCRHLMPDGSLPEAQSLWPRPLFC
Summary of the method: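 MDCK cells stably expressing human SMPD1-GFP treated 48 h at 5 µM. Whole-cell lysate, made without DTT, mixed with 50 mM sodium acetate pH 5.0 plus sphingomyelin and held 1 h at 37 °C. pH then raised to 7.4 with Amplex Red mix (100 µM Amplex Red, 2 U/mL HRP, 0.2 U/mL choline oxidase, 8 U/mL alkaline phosphatase, 100 mM Tris pH 8.0), 60 min at 37 °C. Fluorescence read at Ex 540/Em 590 nm. Controls: 0.1 U/mL SMase (positive), buffer alone (negative).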

MEF [14] = assay: Antiproliferative activity against mouse MEF cells expressing KRAS G12V mutant assessed as reduction in cell growth incubated for 72 hrs by CyQuant proliferation assay; assay type: functional, cell-based; summary of the method: as §1
MEF [15] = assay: Cytotoxicity against mouse MEF cells expressing BRAF V600E mutant and wild type KRAS assessed as reduction in cell growth incubated for 72 hrs by CyQuant proliferation assay; assay type: functional, cell-based; summary of the method: as §1

| SMILES | IC50 (NCI-H522) | IC50 (MIA PaCa-2 [2]) | IC50 [3] | IC50 (HEC-1B cell line) | IC50 (BXPC-3) | IC50 (Caco-2) | IC50 [5] | IC50 (Ishikawa) | IC50 (NCI-H1975) | IC50 (HEC-1-A) | IC50 (NCI-H1299) | further results |
| --- | --- | --- | --- | --- | --- | --- | --- | --- | --- | --- | --- | --- |
| COc1ccc([C@@H](C)N(CC=C(c2ccccc2)c2ccccc2)CC=C(c2ccccc2)c2ccccc2)cc1 | > 30 µM | > 30 µM | > 30 µM | > 30 µM | > 30 µM | > 30 µM | > 30 µM | > 30 µM | > 30 µM | > 30 µM | > 30 µM | Emax (MDCK [1]): 0.74; IC50 (NCI-H23): > 30 µM; Activity (MDCK [4]): inactive; IC50 (SK-CO-1): > 30 µM |
| CC(NCCC(c1ccccc1)c1ccccc1)c1ccccc1 (configuration not stated) [FENDILINE] | 29.6 µM | 9.2 µM | 10.8 µM | 9.8 µM | 28.6 µM | 14.5 µM | 11.1 µM | > 30 µM | > 30 µM | 9.48 µM | 24.3 µM | inhibition (Caenorhabditis elegans): Dose-Dependent Effect; inhibition (Mus musculus [6]): inactive; inhibition (Mus musculus [7]): Active; inhibition (MDCK [8]): inactive; IC50 (MEF [9]): 13.1 µM; Activity (MIA PaCa-2 [10]): inactive; inhibition (MDCK [11]): inactive; inhibition (Mus musculus [12]): Active; inhibition [13]: Active; IC50 (MEF [14]): 8.1 µM; IC50 (MEF [15]): 17.8 µM |
